Measurements of several laboratories.
Compare with care: the assays were run in different laboratories.
RNMT: mRNA cap guanine-N(7) methyltransferase (RNMT, Homo sapiens, UniProt O43148)
DHFR: Dihydrofolate reductase (DHFR, Homo sapiens, UniProt P00374)
HTR2B: 5-hydroxytryptamine receptor 2B (HTR2B, Homo sapiens, UniProt P41595)

| target | effect on | action | method | endpoint | result | Structure (SMILES) |
| --- | --- | --- | --- | --- | --- | --- |
| 5-hydroxytryptamine receptor 2C (HTR2C, Homo sapiens, UniProt P28335) | calcium signal | antagonist |  | Kb | 3.39 nM | N#C[C@@]12C[C@@H]1[C@@H](n1cnc3c(N[C@@H](C4CCC4)C4CC4)nc(I)nc31)[C@H](O)[C@@H]2O |
| RNMT | binding |  | MST | Kd | > 300000 nM | CC(=O)N(CC#Cc1cccc(C(N)=O)c1)C[C@H]1C[C@@H](n2ccc3c(Cl)ncnc32)[C@H](O)[C@@H]1O |
| DHFR | enzyme activity | inhibitor |  | IC50 | 22400 nM | COc1cccc(NC(=S)NN=Cc2ccc(N3CCCCC3)cc2)c1 |
| HTR2B | ligand displacement |  | radioligand | Ki | 4.27 nM | N#C[C@@]12C[C@@H]1[C@@H](n1cnc3c(NC4CCCC4)nc(I)nc31)[C@H](O)[C@@H]2O |
| HTR2B | calcium signal | antagonist |  | IC50 | 16500 nM | O=C(c1cc(C2CCNC2)[nH]n1)N1CCC(c2cccc(Cl)c2)C1 (stereo not shown) |
| Lysophosphatidic acid receptor 1 (LPAR1, Homo sapiens, UniProt Q92633) | G protein activation | agonist |  | EC50 | 1.2 nM | CCc1oc2c([C@H](CO)N(CC)CC)cccc2c1C |
| Guanine nucleotide-binding protein G(i) subunit alpha-3 (GNAI3, Homo sapiens, UniProt P08754) | binding |  | BLI | Kd | ~1600 nM | O=C(O)C1=CC(=C(c2ccc(O)c(C(=O)O)c2)c2ccc(O)c(C(=O)O)c2)C=CC1=O |
| DHFR | enzyme activity | inhibitor |  | IC50 | 28500 nM | Cc1ccc(NC(=S)NN=Cc2ccc(N3CCCCC3)cc2)cc1 |
| RNMT | binding |  | MST | Kd | 35700 nM | NC(=O)c1cccc(C#CCN(CC[C@H](N)C(=O)O)C[C@H]2O[C@@H](n3cnc4c(N)ncnc43)[C@H](O)[C@@H]2O)c1 |
| HTR2B | calcium signal | antagonist |  | IC50 | 134 nM | Cc1ccc(F)c(O)c1CN1CCN(C2CCCC2O)CC1 (stereo not shown) |
